{"source": "ChEMBL document CHEMBL4689842", "about": "“EUbOPEN Chemogenomics Library wave 1” (2021)", "system": "U2OS", "test": "Multiplex assay against U2OS", "format": "toxicity, cell-based", "conditions": "human", "method_in_brief": "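Live cells carried four stains from seeding: Hoechst33342, BioTracker Green Microtubule Cytoskeleton Dye, MitoTracker Red and Annexin V Alexa Fluor 680. They were imaged on a CQ1 microscope at 37°C and 5% CO2 after compound addition. Using CellPathfinder machine-learning gating, cells were split into Hoechst high-intensity objects or normal cells, normal cells into healthy, pyknosed or fragmented nuclei, and pyknosed cells into mitotic or apoptotic; tubulin, mitochondrial-mass and membrane-permeability phenotypes are per cents of healthy-nucleus cells.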", "key": {"[1]": {"conditions": "12 h, 1 µM, compound concentration 1 uM, replicate 1"}, "[2]": {"conditions": "12 h, 1 µM, compound concentration 1 uM, replicate 2"}, "[3]": {"conditions": "12 h, 10 µM, compound concentration 10 uM, replicate 1"}, "[4]": {"conditions": "12 h, 10 µM, compound concentration 10 uM, replicate 2"}, "[5]": {"conditions": "24 h, 1 µM, compound concentration 1 uM, replicate 1"}, "[6]": {"conditions": "24 h, 1 µM, compound concentration 1 uM, replicate 2"}, "[7]": {"conditions": "24 h, 10 µM, compound concentration 10 uM, replicate 1"}, "[8]": {"conditions": "24 h, 10 µM, compound concentration 10 uM, replicate 2"}, "[9]": {"conditions": "48 h, 10 µM, compound concentration 10 uM, replicate 1"}, "[10]": {"conditions": "48 h, 10 µM, compound concentration 10 uM, replicate 2"}}, "note": "Where “and” joins values, the source holds several entries; their conditions need not be identical. Equal entries are not always repeated."}
{"smiles": "c1ccc(-c2oc3ncnc(NC[C@@H]4CCCO4)c3c2-c2ccccc2)cc1", "values": [{"measurement": "Population Apoptotic (%)", "setting": "[1]", "value": "68% and 50%"}, {"measurement": "Population Fragmented Nuclei (%)", "setting": "[1]", "value": 4, "unit": "%"}, {"measurement": "Population Healthy Nuclei (%)", "setting": "[1]", "value": "86% and 84%"}, {"measurement": "Population Mitochondria Different-Phenotype (%)", "setting": "[1]", "value": "12% and 18%"}, {"measurement": "Population Mitotic Cells (%)", "setting": "[1]", "value": "31% and 50%"}, {"measurement": "Population Normal (%)", "setting": "[1]", "value": "98% and 95%"}, {"measurement": "Population Pyknosed Nuclei (%)", "setting": "[1]", "value": "9% and 8%"}, {"measurement": "Total Cell Count", "setting": "[1]", "value": "173 and 152"}, {"measurement": "Population Apoptotic (%)", "setting": "[2]", "value": "66% and 25%"}, {"measurement": "Population Fragmented Nuclei (%)", "setting": "[2]", "value": 6, "unit": "%"}, {"measurement": "Population Healthy Nuclei (%)", "setting": "[2]", "value": 90, "unit": "%"}, {"measurement": "Population Hoechst High Intensity Objects (%)", "setting": "[2]", "value": "10% and 18%"}, {"measurement": "Population Mitochondria Different-Phenotype (%)", "setting": "[2]", "value": "17% and 35%"}, {"measurement": "Population Mitotic Cells (%)", "setting": "[2]", "value": "33% and 75%"}, {"measurement": "Population Normal (%)", "setting": "[2]", "value": "89% and 81%"}, {"measurement": "Population Pyknosed Nuclei (%)", "setting": "[2]", "value": "7% and 4%"}, {"measurement": "Total Cell Count", "setting": "[2]", "value": "137 and 107"}, {"measurement": "Population Apoptotic (%)", "setting": "[3]", "value": 78, "unit": "%"}, {"measurement": "Population Fragmented Nuclei (%)", "setting": "[3]", "value": 12, "unit": "%"}, {"measurement": "Population Healthy Nuclei (%)", "setting": "[3]", "value": 64, "unit": "%"}, {"measurement": "Population Hoechst High Intensity Objects (%)", "setting": "[3]", "value": 10, "unit": "%"}, {"measurement": "Population Membrane Permeable-Phenotype (%)", "setting": "[3]", "value": 20, "unit": "%"}, {"measurement": "Population Mitochondria Different-Phenotype (%)", "setting": "[3]", "value": 82, "unit": "%"}, {"measurement": "Population Mitotic Cells (%)", "setting": "[3]", "value": 21, "unit": "%"}, {"measurement": "Population Normal (%)", "setting": "[3]", "value": 89, "unit": "%"}, {"measurement": "Population Pyknosed Nuclei (%)", "setting": "[3]", "value": 22, "unit": "%"}, {"measurement": "Population Tubulin-Different-Phenotype (%)", "setting": "[3]", "value": 93, "unit": "%"}, {"measurement": "Total Cell Count", "setting": "[3]", "value": 137}, {"measurement": "Population Apoptotic (%)", "setting": "[4]", "value": 87, "unit": "%"}, {"measurement": "Population Fragmented Nuclei (%)", "setting": "[4]", "value": 14, "unit": "%"}, {"measurement": "Population Healthy Nuclei (%)", "setting": "[4]", "value": 71, "unit": "%"}, {"measurement": "Population Hoechst High Intensity Objects (%)", "setting": "[4]", "value": 6, "unit": "%"}, {"measurement": "Population Membrane Permeable-Phenotype (%)", "setting": "[4]", "value": 34, "unit": "%"}, {"measurement": "Population Mitochondria Different-Phenotype (%)", "setting": "[4]", "value": 56, "unit": "%"}, {"measurement": "Population Mitotic Cells (%)", "setting": "[4]", "value": 12, "unit": "%"}, {"measurement": "Population Normal (%)", "setting": "[4]", "value": 93, "unit": "%"}, {"measurement": "Population Pyknosed Nuclei (%)", "setting": "[4]", "value": 14, "unit": "%"}, {"measurement": "Population Tubulin-Different-Phenotype (%)", "setting": "[4]", "value": 95, "unit": "%"}, {"measurement": "Total Cell Count", "setting": "[4]", "value": 61}, {"measurement": "Population Apoptotic (%)", "setting": "[5]", "value": "59% and 70%"}, {"measurement": "Population Fragmented Nuclei (%)", "setting": "[5]", "value": 6, "unit": "%"}, {"measurement": "Population Healthy Nuclei (%)", "setting": "[5]", "value": "79% and 90%"}, {"measurement": "Population Hoechst High Intensity Objects (%)", "setting": "[5]", "value": "2% and 3%"}, {"measurement": "Population Mitochondria Different-Phenotype (%)", "setting": "[5]", "value": "26% and 22%"}, {"measurement": "Population Mitotic Cells (%)", "setting": "[5]", "value": "40% and 30%"}, {"measurement": "Population Normal (%)", "setting": "[5]", "value": "97% and 96%"}, {"measurement": "Population Pyknosed Nuclei (%)", "setting": "[5]", "value": "13% and 5%"}, {"measurement": "Population Tubulin-Different-Phenotype (%)", "setting": "[5]", "value": 83, "unit": "%"}, {"measurement": "Total Cell Count", "setting": "[5]", "value": "198 and 202"}, {"measurement": "Population Fragmented Nuclei (%)", "setting": "[6]", "value": "4% and 8%"}, {"measurement": "Population Healthy Nuclei (%)", "setting": "[6]", "value": "77% and 87%"}, {"measurement": "Population Hoechst High Intensity Objects (%)", "setting": "[6]", "value": "6% and 8%"}, {"measurement": "Population Mitochondria Different-Phenotype (%)", "setting": "[6]", "value": "19% and 29%"}, {"measurement": "Population Normal (%)", "setting": "[6]", "value": "93% and 91%"}, {"measurement": "Total Cell Count", "setting": "[6]", "value": "153 and 143"}, {"measurement": "Population Apoptotic (%)", "setting": "[7]", "value": 82, "unit": "%"}, {"measurement": "Population Fragmented Nuclei (%)", "setting": "[7]", "value": 8, "unit": "%"}, {"measurement": "Population Healthy Nuclei (%)", "setting": "[7]", "value": 68, "unit": "%"}, {"measurement": "Population Hoechst High Intensity Objects (%)", "setting": "[7]", "value": 12, "unit": "%"}, {"measurement": "Population Membrane Permeable-Phenotype (%)", "setting": "[7]", "value": 34, "unit": "%"}, {"measurement": "Population Mitochondria Different-Phenotype (%)", "setting": "[7]", "value": 74, "unit": "%"}, {"measurement": "Population Mitotic Cells (%)", "setting": "[7]", "value": 17, "unit": "%"}, {"measurement": "Population Normal (%)", "setting": "[7]", "value": 87, "unit": "%"}, {"measurement": "Population Pyknosed Nuclei (%)", "setting": "[7]", "value": 23, "unit": "%"}, {"measurement": "Population Tubulin-Different-Phenotype (%)", "setting": "[7]", "value": 95, "unit": "%"}, {"measurement": "Total Cell Count", "setting": "[7]", "value": 138}, {"measurement": "Population Apoptotic (%)", "setting": "[8]", "value": 100, "unit": "%"}, {"measurement": "Population Fragmented Nuclei (%)", "setting": "[8]", "value": 14, "unit": "%"}, {"measurement": "Population Hoechst High Intensity Objects (%)", "setting": "[8]", "value": 10, "unit": "%"}, {"measurement": "Population Membrane Permeable-Phenotype (%)", "setting": "[8]", "value": 21, "unit": "%"}, {"measurement": "Population Mitochondria Different-Phenotype (%)", "setting": "[8]", "value": 56, "unit": "%"}, {"measurement": "Population Mitotic Cells (%)", "setting": "[8]", "value": 0, "unit": "%"}, {"measurement": "Population Normal (%)", "setting": "[8]", "value": 90, "unit": "%"}, {"measurement": "Population Pyknosed Nuclei (%)", "setting": "[8]", "value": 16, "unit": "%"}, {"measurement": "Population Tubulin-Different-Phenotype (%)", "setting": "[8]", "value": 81, "unit": "%"}, {"measurement": "Total Cell Count", "setting": "[8]", "value": 60}, {"measurement": "Population Apoptotic (%)", "setting": "[9]", "value": 70, "unit": "%"}, {"measurement": "Population Fragmented Nuclei (%)", "setting": "[9]", "value": 15, "unit": "%"}, {"measurement": "Population Healthy Nuclei (%)", "setting": "[9]", "value": 57, "unit": "%"}, {"measurement": "Population Hoechst High Intensity Objects (%)", "setting": "[9]", "value": 5, "unit": "%"}, {"measurement": "Population Membrane Permeable-Phenotype (%)", "setting": "[9]", "value": 41, "unit": "%"}, {"measurement": "Population Mitochondria Different-Phenotype (%)", "setting": "[9]", "value": 61, "unit": "%"}, {"measurement": "Population Mitotic Cells (%)", "setting": "[9]", "value": 29, "unit": "%"}, {"measurement": "Population Normal (%)", "setting": "[9]", "value": 94, "unit": "%"}, {"measurement": "Population Pyknosed Nuclei (%)", "setting": "[9]", "value": 26, "unit": "%"}, {"measurement": "Population Tubulin-Different-Phenotype (%)", "setting": "[9]", "value": 89, "unit": "%"}, {"measurement": "Total Cell Count", "setting": "[9]", "value": 134}, {"measurement": "Population Apoptotic (%)", "setting": "[10]", "value": 77, "unit": "%"}, {"measurement": "Population Fragmented Nuclei (%)", "setting": "[10]", "value": 12, "unit": "%"}, {"measurement": "Population Healthy Nuclei (%)", "setting": "[10]", "value": 75, "unit": "%"}, {"measurement": "Population Hoechst High Intensity Objects (%)", "setting": "[10]", "value": 10, "unit": "%"}, {"measurement": "Population Membrane Permeable-Phenotype (%)", "setting": "[10]", "value": 62, "unit": "%"}, {"measurement": "Population Mitochondria Different-Phenotype (%)", "setting": "[10]", "value": 27, "unit": "%"}, {"measurement": "Population Mitotic Cells (%)", "setting": "[10]", "value": 22, "unit": "%"}, {"measurement": "Population Normal (%)", "setting": "[10]", "value": 90, "unit": "%"}, {"measurement": "Population Pyknosed Nuclei (%)", "setting": "[10]", "value": 12, "unit": "%"}, {"measurement": "Population Tubulin-Different-Phenotype (%)", "setting": "[10]", "value": 72, "unit": "%"}, {"measurement": "Total Cell Count", "setting": "[10]", "value": 80}]}
